Assay results from different studies.
Lines come from different studies, so protocols differ.
Route: oral

`Cc1cc(-c2ccnc3[nH]cc(F)c23)cc(F)c1[C@@]1(O)[C@H](C)CN(C2CCS(=O)(=O)CC2)C[C@@H]1C` has a bioavailability of 37.7% (male CD-1 mouse; plasma; 3 mg/kg).
`CC(C)[C@@H](CS(=O)(=O)C(C)C)N1C(=O)[C@@](C)(CC(=O)O)C[C@H](c2cccc(Cl)c2)[C@H]1c1ccc(Cl)cc1` has a bioavailability of 16% (FVB mouse; plasma; 20 mg/kg; single dose).
`O=C1CCC(N2Cc3cc(C4CCN(Cc5ccccc5)CC4)ccc3C2=O)C(=O)N1` (centres unmarked) has a bioavailability of 63.8% (male CD-1 mouse; plasma; 3 mg/kg).
For `C=CCn1c(=O)c2cnc(Nc3ccc(N4CCN(C)CC4)cc3)nc2n1-c1ccc2c(n1)[C@@](O)(CC)CC2`, the bioavailability was 98% (mouse; plasma; 60 mg/kg).
With `NCc1ccc(-c2nn(Cc3ccccc3)c3ccccc23)o1` the bioavailability was 34% (male CD-1 mouse; plasma; 10 mg/kg).
With `CCOC(=O)C1=C(CN2CCC[C@@H]2C(=O)Nc2ccc(B(O)O)cc2)NC(c2nccs2)=N[C@H]1c1ccc(F)cc1Br` the bioavailability was 10.4% (CD-1 mouse; plasma; 10 mg/kg).
`CN(C)C(=O)c1cc2cnc(Nc3ccc(-c4ccc5c(=O)cc(N6CCOCC6)oc5c4)cc3)nc2n1C1CCCC1.Cl` has a bioavailability of 29% (BALB/c mouse; plasma; 20 mg/kg).
`Cc1nc2ccc(OCc3ccc(C(F)(F)F)cc3)cc2[nH]1` has a bioavailability of 35% (male BALB/c mouse; plasma; 10 mg/kg).
For `Cc1ccc(OCC(=O)N[C@@H](Cc2c[nH]c3ccccc23)C(=O)OC(C)C)cc1`, the bioavailability was 39% (male Sprague-Dawley mouse; plasma; 20 mg/kg).
The bioavailability of `Cc1cc(-c2ccnc3[nH]cc(F)c23)cc(F)c1[C@@]1(O)[C@H](C)CN(C(=O)CN)C[C@@H]1C` is reported as 30.7% (male CD-1 mouse; plasma; 3 mg/kg).
With `Oc1ccc([C@@H]2Oc3ccc(O)cc3[C@@H]3CCC[C@@H]32)cc1` the bioavailability was 14% (male C57BL/6 mouse; plasma; 10 mg/kg).
The bioavailability of `COCC(=O)N1CCc2[nH]c3c(Cl)c(Cl)ccc3c2[C@@H]1C` is reported as 12.5% (C57BL/6 mouse; blood; 20 mg/kg).
`OCc1ccc(-c2nn(Cc3ccccc3)c3ccccc23)o1` has a bioavailability of 11% (male CD-1 mouse; plasma; 10 mg/kg).
For `FC(F)(F)CN1CC(n2cc(Oc3ccn4nc(Cl)cc4n3)cn2)C1`, the bioavailability was 46% (FVB mouse; blood; single dose).
